According to ChEMBL document CHEMBL5096186, “Design, Synthesis, and Biological Evaluation of Novel Pyrimido[4,5-b]indole Derivatives Against Gram-Negative Multidrug-Resistant Pathogens” (J Med Chem, 2021):
Converted amounts (≈) assume the structure as drawn.

What was measured:
[1] = tested on: Staphylococcus epidermidis; experiment: Antibacterial activity against methicillin-sensitive Staphylococcus epidermidis strains 15 1 to 4 assessed as reduction in bacterial growth incubated for 18 to 20 hrs by CLSI based microdilution method; type: functional; conditions: time 18-20 hrs
Outline: (§1)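 Broth microdilution per CLSI. Compounds dissolved in DMSO (levofloxacin and meropenem in water) as 64 μg/mL stock, then serial twofold dilutions in broth giving 64 to 0.008 μg/mL. […] Clinical isolates tested as several strains per group; racemic GP-1 served as positive control; values given as MIC ranges.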

[2] = tested on: Pseudomonas aeruginosa; experiment: Antibacterial activity against multidrug resistant Pseudomonas aeruginosa strains 15 1 to 3 assessed as reduction in bacterial growth incubated for 18 to 20 hrs by CLSI based microdilution method; type: functional; conditions: time 18-20 hrs; outline: as §1
[3] = tested on: Escherichia coli; experiment: Antibacterial activity against Escherichia coli ATCC 35218 strains 15 1 to 3 assessed as reduction in bacterial growth incubated for 18 to 20 hrs by CLSI based microdilution method; type: functional; conditions: time 18-20 hrs
Outline: (§2)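 CLSI broth microdilution. Compounds in DMSO (levofloxacin and meropenem in water), serial twofold dilutions in broth, 64 to 0.008 μg/mL. […] Results reported as MIC ranges across strains.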

[4] = tested on: Escherichia coli; experiment: Antibacterial activity against ESBL-producing Escherichia coli ATCC 35218 strains 15 1 to 3 assessed as reduction in bacterial growth incubated for 18 to 20 hrs by CLSI based microdilution method; type: functional; conditions: time 18-20 hrs; outline: as §2
[5] = tested on: Staphylococcus aureus; experiment: Antibacterial activity against methicillin-sensitive Staphylococcus aureus strains 15 1 to 4 assessed as reduction in bacterial growth incubated for 18 to 20 hrs by CLSI based microdilution method; type: functional; conditions: time 18-20 hrs; outline: as §1
[6] = tested on: Staphylococcus aureus; experiment: Antibacterial activity against methicillin-resistant Staphylococcus aureus strains 15 1 to 4 assessed as reduction in bacterial growth incubated for 18 to 20 hrs by CLSI based microdilution method; type: functional; conditions: time 18-20 hrs; outline: as §1
[7] = tested on: Staphylococcus epidermidis; experiment: Antibacterial activity against methicillin-resistant Staphylococcus epidermidis strains 15 1 to 4 assessed as reduction in bacterial growth incubated for 18 to 20 hrs by CLSI based microdilution method; type: functional; conditions: time 18-20 hrs; outline: as §1
[8] = tested on: Pseudomonas aeruginosa; experiment: Antibacterial activity against IMP4-producing multidrug resistant Pseudomonas aeruginosa assessed as reduction in bacterial growth incubated for 18 to 20 hrs by CLSI based microdilution method; type: functional; conditions: time 18-20 hrs; outline: as §1
[9] = tested on: Acinetobacter baumannii; experiment: Antibacterial activity agains OXA23-producing multidrug resistant Acinetobacter baumannii assessed as reduction in bacterial growth incubated for 18 to 20 hrs by CLSI based microdilution method; type: functional; conditions: time 18-20 hrs; outline: as §1
[10] = tested on: Escherichia coli; experiment: Antibacterial activity against ESBL-producing multidrug resistant Escherichia coli assessed as reduction in bacterial growth incubated for 18 to 20 hrs by CLSI based microdilution method; type: functional; conditions: time 18-20 hrs; outline: as §1
[11] = tested on: Pseudomonas aeruginosa; experiment: Antibacterial activity against wild type Pseudomonas aeruginosa ATCC 27853 assessed as reduction in bacterial growth incubated for 18 to 20 hrs by CLSI based microdilution method; type: functional; conditions: time 18-20 hrs; outline: as §2
[12] = tested on: Escherichia coli; experiment: Antibacterial activity against multidrug resistant wild type Escherichia coli ATCC BAA-2340 assessed as reduction in bacterial growth incubated for 18 to 20 hrs by CLSI based microdilution method; type: functional; conditions: time 18-20 hrs; outline: as §1
[13] = tested on: Klebsiella pneumoniae; experiment: Antibacterial activity agains wild type Klebsiella pneumoniae ATCC BAA-2470 assessed as reduction in bacterial growth incubated for 18 to 20 hrs by CLSI based microdilution method; type: functional; conditions: time 18-20 hrs; outline: as §1
[14] = tested on: Escherichia coli; experiment: Antibacterial activity against multidrug resistant wild type Escherichia coli NCTC 13353 assessed as reduction in bacterial growth incubated for 18 to 20 hrs by CLSI based microdilution method; type: functional; conditions: time 18-20 hrs; outline: as §1
[15] = tested on: Klebsiella pneumoniae; experiment: Antibacterial activity against KPC2-producing multidrug resistant Klebsiella pneumoniae assessed as reduction in bacterial growth incubated for 18 to 20 hrs by CLSI based microdilution method; type: functional; conditions: time 18-20 hrs; outline: as §1
[16] = tested on: Klebsiella pneumoniae; experiment: Antibacterial activity agains wild type Klebsiella pneumoniae ATCC BAA-1705 assessed as reduction in bacterial growth incubated for 18 to 20 hrs by CLSI based microdilution method; type: functional; conditions: time 18-20 hrs; outline: as §2
[17] = tested on: Acinetobacter baumannii; experiment: Antibacterial activity against wild type Acinetobacter baumannii NCTC 13304 assessed as reduction in bacterial growth incubated for 18 to 20 hrs by CLSI based microdilution method; type: functional; conditions: time 18-20 hrs; outline: as §1
[18] = Metabolic stability in human liver microsome assessed as metabolic bioavailability at 0.1 uM in presence of NADPH incubated upto 60 mins by LC-MS/MS analysis; type: ADME; conditions: liver microsomes
Outline: (§3)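 Compound at 0.1 μM final, in 0.01% DMSO with 0.005% BSA. Incubated with rat or human liver microsomes at 0.33 mg/mL in 0.1 M Tris-HCl, pH 7.4, with 5 mM MgCl₂ and 1 mM NADPH, at 37 °C. Samples at 0, 7, 17, 30 and 60 min quenched with cold methanol and analysed by LC-MS/MS. Half-life, Cl_int and MF% derived as previously described.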

[19] = Metabolic stability in rat liver microsome assessed as intrinsic clearance at 0.1 uM in presence of NADPH incubated upto 60 mins by LC-MS/MS analysis; type: ADME; conditions: microsomes, 1 h; outline: as §3
[20] = target: hERG (KCNH2) potassium channel (Homo sapiens, UniProt Q12809); experiment: Inhibition of hERG potassium channel assessed as maximum inhibition rate at 40 uM at -80 mV holding potential incubated for 120 seconds by whole cell-automated voltage clamp analysis assay relative to control; type: toxicity; conditions: time 120 sec
Outline: (§4)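 Automated whole-cell patch clamp, holding potential −80 mV. Voltage protocol applied every 20 s. Baseline set with external solution containing 0.1% DMSO and stabilised 3 min. Compound applied until steady state, at least 3 min, then washout. Maximum tested concentration 40 μM, or 3 μM for cisapride as positive control.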

[21] = Metabolic stability in human liver microsome assessed as intrinsic clearance at 0.1 uM in presence of NADPH incubated upto 60 mins by LC-MS/MS analysis; type: ADME; conditions: microsomes, 1 h; outline: as §3
[22] = target: Voltage-gated inwardly rectifying potassium channel KCNH2 (Homo sapiens, UniProt Q12809); experiment: Inhibition of hERG potassium channel assessed as […] at -80 mV holding potential incubated for 120 seconds by whole cell-automated voltage clamp analysis assay; type: toxicity; outline: as §4
[23] = Metabolic stability in human liver microsome assessed as elimination half life at 0.1 uM in presence of NADPH incubated upto 60 mins by LC-MS/MS analysis; type: ADME; conditions: liver microsomes, read-out: beta t1/2; outline: as §3
[24] = Metabolic stability in rat liver microsome assessed as metabolic bioavailability at 0.1 uM in presence of NADPH incubated upto 60 mins by LC-MS/MS analysis; type: ADME; conditions: liver microsomes; outline: as §3
[25] = Metabolic stability in rat liver microsome assessed as elimination half life at 0.1 uM in presence of NADPH incubated upto 60 mins by LC-MS/MS analysis; type: ADME; conditions: liver microsomes, read-out: beta t1/2; outline: as §3

Sequence of hERG (KCNH2) potassium channel (Q12809 whole entry): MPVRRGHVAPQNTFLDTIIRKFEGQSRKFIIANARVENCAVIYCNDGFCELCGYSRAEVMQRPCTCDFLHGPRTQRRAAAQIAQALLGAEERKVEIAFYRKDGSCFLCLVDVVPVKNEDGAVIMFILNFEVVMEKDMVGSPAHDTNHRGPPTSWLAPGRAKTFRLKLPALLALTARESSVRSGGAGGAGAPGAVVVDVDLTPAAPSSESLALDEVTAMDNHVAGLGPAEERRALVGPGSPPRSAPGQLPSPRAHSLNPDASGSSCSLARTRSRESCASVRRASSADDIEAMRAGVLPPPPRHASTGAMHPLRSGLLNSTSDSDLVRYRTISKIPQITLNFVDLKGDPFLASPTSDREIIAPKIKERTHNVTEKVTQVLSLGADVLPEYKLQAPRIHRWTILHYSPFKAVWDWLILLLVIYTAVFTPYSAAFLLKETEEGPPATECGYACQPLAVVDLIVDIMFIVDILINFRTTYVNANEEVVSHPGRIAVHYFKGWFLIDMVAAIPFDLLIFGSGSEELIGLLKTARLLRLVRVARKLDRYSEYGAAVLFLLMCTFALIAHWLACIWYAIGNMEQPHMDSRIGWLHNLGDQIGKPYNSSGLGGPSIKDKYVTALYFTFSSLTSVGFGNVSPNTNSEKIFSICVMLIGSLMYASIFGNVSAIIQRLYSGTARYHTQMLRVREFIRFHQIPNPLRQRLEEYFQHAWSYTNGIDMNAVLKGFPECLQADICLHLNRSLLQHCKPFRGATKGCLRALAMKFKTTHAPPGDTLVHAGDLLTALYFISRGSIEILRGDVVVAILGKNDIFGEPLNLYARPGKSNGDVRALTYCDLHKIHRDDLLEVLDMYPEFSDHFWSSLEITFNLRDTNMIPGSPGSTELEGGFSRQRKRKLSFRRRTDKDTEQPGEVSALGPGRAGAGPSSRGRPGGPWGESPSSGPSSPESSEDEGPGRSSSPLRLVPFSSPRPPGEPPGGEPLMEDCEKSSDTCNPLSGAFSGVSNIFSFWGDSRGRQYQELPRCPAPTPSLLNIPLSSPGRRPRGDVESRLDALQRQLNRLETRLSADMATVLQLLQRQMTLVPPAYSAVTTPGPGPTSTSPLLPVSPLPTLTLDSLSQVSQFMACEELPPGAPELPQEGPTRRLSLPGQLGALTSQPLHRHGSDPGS
Sequence of Voltage-gated inwardly rectifying potassium channel KCNH2 (Q12809 whole entry): as above

Structure (SMILES)	MIC [1] [µg/mL]	MIC [2] [µg/mL]	MIC [3] [µg/mL]	MIC [4] [µg/mL]	MIC [5] [µg/mL]	MIC [6] [µg/mL]	MIC [7] [µg/mL]	MIC [8] [µg/mL]	MIC [9] [µg/mL]	MIC [10] [µg/mL]	MIC [11] [µg/mL]	MIC [12] [µg/mL]	MIC [13] [µg/mL]	MIC [14] [µg/mL]	MIC [15] [µg/mL]	MIC [16] [µg/mL]	MIC [17] [µg/mL]	Fh at 1 h, 0.1 µM [18] [%]	CLH [19] [mL/min/g]	CLH [21] [mL/min/g]	other results
CCC(CN)=C1CN(c2nc(Sc3ccc(Br)cn3)nc3[nH]c4c(NC)cc(F)cc4c23)C1	0.25 (≈ 0.473 µM)	> 16	> 1	> 2	1 (≈ 1.89 µM)	0.5 (≈ 0.946 µM)	0.25 (≈ 0.473 µM)	–	–	–	–	–	–	–	–	–	–	–	–	–	–
C[C@H]1COc2c(N3CCN(C)CC3)c(F)cc3c(=O)c(C(=O)O)cn1c23.C[C@H]1COc2c(N3CCN(C)CC3)c(F)cc3c(=O)c(C(=O)O)cn1c23.O [LEVOFLOXACIN]	0.125	0.5	≤ 0.03	–	0.25	16	> 4	4	4	8	2	4	16	32	≥ 32	64	4	–	–	–	–
CNc1cc(F)cc2c1[nH]c1nc(Oc3cnc(C)nc3)nc(N3CC(=C(CN)C(C)C)C3)c12	< 0.008	1 (≈ 2.16 µM)	0.03 (≈ 0.0649 µM)	0.125 (≈ 0.27 µM)	< 0.008	–	–	4 (≈ 8.65 µM)	0.5 (≈ 1.08 µM)	1 (≈ 2.16 µM)	2 (≈ 4.32 µM)	0.5 (≈ 1.08 µM)	2 (≈ 4.32 µM)	0.5 (≈ 1.08 µM)	2 (≈ 4.32 µM)	4 (≈ 8.65 µM)	0.5 (≈ 1.08 µM)	26.2	118.3	55.2	inhibition at 2 min, 40 µM [20]: 26.5%; IC50 [22]: > 40 µM; half-life at 0.1 µM [23]: 38 min; Fh at 1 h, 0.1 µM [24]: 27.3%; half-life at 0.1 µM [25]: 17.8 min
CCC(CN)=C1CN(c2nc(Oc3cnc(CO)nc3)nc3[nH]c4c(NC)cc(F)cc4c23)C1	< 0.008	> 4	0.25 (≈ 0.538 µM)	0.5 (≈ 1.08 µM)	< 0.008	–	–	> 8	1 (≈ 2.15 µM)	1 (≈ 2.15 µM)	4 (≈ 8.61 µM)	1 (≈ 2.15 µM)	2 (≈ 4.31 µM)	0.5 (≈ 1.08 µM)	4 (≈ 8.61 µM)	8 (≈ 17.2 µM)	1 (≈ 2.15 µM)	35	176.4	36.3	inhibition at 2 min, 40 µM [20]: 30.9%; IC50 [22]: > 40 µM; half-life at 0.1 µM [23]: 57.8 min; Fh at 1 h, 0.1 µM [24]: 20.1%; half-life at 0.1 µM [25]: 11.9 min
CNc1cc(F)cc2c1[nH]c1nc(Oc3cnc(C)nc3)nc(N3CC(=CCN)C3)c12	0.25 (≈ 0.595 µM)	≥ 16	0.5 (≈ 1.19 µM)	8 (≈ 19 µM)	0.5 (≈ 1.19 µM)	0.5 (≈ 1.19 µM)	0.25 (≈ 0.595 µM)	–	–	–	–	–	–	–	–	–	–	–	–	–	–
[2H]C([2H])([2H])Nc1cc(F)cc2c1[nH]c1nc(Oc3cnc(C)nc3)nc(N3CC(=C(CC)CN)C3)c12	–	–	–	–	–	–	–	4 (≈ 8.86 µM)	0.25 (≈ 0.554 µM)	0.5 (≈ 1.11 µM)	2 (≈ 4.43 µM)	0.25 (≈ 0.554 µM)	2 (≈ 4.43 µM)	0.125 (≈ 0.277 µM)	1 (≈ 2.21 µM)	4 (≈ 8.86 µM)	0.25 (≈ 0.554 µM)	49.6	63.9	20	half-life at 0.1 µM [23]: 105 min; Fh at 1 h, 0.1 µM [24]: 41%; half-life at 0.1 µM [25]: 32.9 min
